Drawing on PubChem BioAssay AID720702 (The Scripps Research Institute Molecular Screening Center, 2013), this text covers inhibition for 48 compounds.

Screen size: about 370,000 compounds; about 1,200 (0.32%) were called active. Many of the other results were omitted from the sample, so actives are more common in it than they were. Unmarked numbers belong to inactive results.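 The calls were made as follows: active = inhibition above the mean of all tested compounds plus 3 SD, set per campaign (cut at about 25% in these data); inactive = the rest.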

Sequence of Tyrosyl-DNA phosphodiesterase 2 (Homo sapiens) (O95551 whole entry, looked up): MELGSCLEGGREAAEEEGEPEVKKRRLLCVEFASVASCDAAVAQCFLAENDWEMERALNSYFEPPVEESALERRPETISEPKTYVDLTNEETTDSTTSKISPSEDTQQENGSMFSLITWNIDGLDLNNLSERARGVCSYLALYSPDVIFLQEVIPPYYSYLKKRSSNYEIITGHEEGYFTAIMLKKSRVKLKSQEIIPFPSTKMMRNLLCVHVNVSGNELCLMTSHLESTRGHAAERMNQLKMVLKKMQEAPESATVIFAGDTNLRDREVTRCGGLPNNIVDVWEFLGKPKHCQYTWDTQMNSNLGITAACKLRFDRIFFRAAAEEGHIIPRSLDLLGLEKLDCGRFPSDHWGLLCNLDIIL

The experiment concerns the target Tyrosyl-DNA phosphodiesterase 2 (Homo sapiens) (UniProt O95551). Kind of experiment: human TDP2 enzyme inhibitors, primary screen, biochemical, epi absorbance, recombinant enzyme (AID 720702).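 Also: 0% = DMSO with enzyme and 100% = buffer with substrate but no TDP2.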 The note with it: recombinant TDP2, T5PNP hydrolysis, p-nitrophenol absorbance 415 nm; at 12.8 µM; active compounds read high. Put shortly: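 System: recombinant human TDP2 / Amount: 120 nM TDP2 per well / Also added: 5 mM T5PNP chromogenic substrate / Doses: 12.8 µM single point, 1% DMSO / Incubation: 2 h at 37 °C / Detection: p-Nitrophenol epi absorbance / Evaluation: % inhibition relative to enzyme-containing and enzyme-free wells / Repeats: singlicate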
On to `CC1CN(CCOc2ccccc2[N+](=O)[O-])CC(C)O1` (stereo not drawn), for which the inhibition was 14%.
The figure for `O/N=C(\C[n+]1ccccc1)c1ccc(Br)cc1` is -4.49%; for `C=CCN1C(=O)[C@@H](CC(=O)NCCCCc2ccccc2)[C@]2(C(=O)OCC)CCCCC/C=C/12` it is 3.84%; for `O=C(O)CCN(Cc1ccccc1)S(=O)(=O)c1c(Cl)cccc1Cl` it is 15.2%.
With `O=C1Nc2ccccc2OC1CC(=O)N1CCCCCCC1` (stereo not drawn) the figure was 4.41%.
With `Cc1nc2c(C(=O)NCc3cccs3)cnn2c(C)c1Cc1ccc(F)cc1` the figure was 6.37%; with `CCOc1ccc(N(CC(=O)Nc2c(C)n(C)n(-c3ccccc3)c2=O)S(=O)(=O)c2ccc(Cl)s2)cc1`, -6.34%.
As for `COCCn1nnnc1C(c1ccccc1Cl)N1CCN(c2ccccc2OC)CC1` (stereo not drawn), the inhibition was -10.8%.
Regarding `O=S(=O)(Cc1noc(-c2ccc(OC(F)(F)F)cc2)n1)c1ccc(F)cc1`, the inhibition is 1.13%.
With `Nn1cnnc1N/N=C/c1cc([N+](=O)[O-])c(Cl)cc1Cl` the figure was 39.5% (active); with `CCN1C(=O)c2cccc3c(S(=O)(=O)Nc4ccccc4O)ccc1c23`, -2.02%.
With `CCOC(=O)c1c(C)[nH]c2c1-c1ccccc1C(=O)C2=O` the figure was 55.1% (active); with `COc1ccccc1/C=N/N1CCN(Cc2ccccc2Cl)CC1`, -9.24%; with `N#C/C(C(=O)N1CCOCC1)=C1/SC(Cc2ccc(F)cc2)C(=O)N1c1ccccc1` (stereo not drawn), 2.43%.
With `CCCCCCCCc1c(O)nc(-n2[nH]c(C)c(CCO)c2=O)[nH]c1=O` the figure was 41.6% (active); with `COc1ccc(Cl)cc1NC(=O)CN1CCN(C(=O)N2CCOCC2)CC1`, 5.78%.
For `Cc1ccc(Cl)cc1NC(=O)CN1CCN(S(=O)(=O)N2CCOCC2)CC1`, the inhibition is 27.6% (active).
The figure for `O=C1C(=O)N(Cc2ccc(-c3ccsc3)cc2)c2ccc(OC(F)(F)F)cc21` is 3.8%; for `CN1c2ccc(C=O)c3c(C=O)ccc(c23)N(C)C1(C)C` it is 48.6% (active); for `O=C(Nc1cccc2c1CCCC2)C1CCN(C(=O)NC2CCCCC2)CC1` it is 1.74%.
The figure for `CC(C)c1ccc(S(=O)(=O)N2CCC3(CC2)OCCO3)cc1` is 3.95%.
As for `O=C(CSc1nnc2c(n1)[nH]c1ccccc12)NC1CCCCC1`, the inhibition is -1.87%.
With `Cc1ccc(S(=O)(=O)/N=C2\C=C(NS(=O)(=O)c3ccc(C)cc3)C(=O)c3ccccc32)cc1` the figure was 4.19%; with `COc1ccc(C2CC=C(C(=O)O)C(c3ccccc3F)N2S(=O)(=O)c2ccc(C)cc2)cc1OC` (stereo not drawn), -4.62%.
For the compound `CC1CCCCC1NC(=O)c1cc(=O)[nH]c2ccccc12` (stereo not drawn), the inhibition is 6.87%.
Turning to `COc1ccccc1CCNC(=O)C(=O)NCCC1CCCCN1S(=O)(=O)c1cccs1` (stereo not drawn), the inhibition was -2.28%.
As for `Cc1ccc(-n2c(SCC(=O)Nc3ccc(S(=O)(=O)Nc4nccs4)cc3)nnc2-c2cccnc2)cc1`, the inhibition is -18.4%.
With `CCC(=O)Nc1ccc2nn(-c3ccc(F)cc3)nc2c1` the figure was -12.3%.
`Cc1ccsc1C(C(=O)NC1CCCCC1)N(C(=O)Cc1cccs1)C1CC1` (stereo not drawn): the inhibition is -13.4%.
As to `CN(C)c1ccc(C(CC(=O)O)C(=O)O)cc1` (stereo not drawn), the inhibition is -4.74%.
With `O=c1oc2ccccc2c(CNc2ccccc2)c1[N+](=O)[O-]` the figure was 40.8% (active); with `CCOC(=O)Cn1c2c(n(-c3ccc(F)cc3)c1=O)C=C(c1ccccc1)[C@@H](C)C(C(=O)N(C)C1CCCCC1)=C2`, -5.6%.
Consider `COC(=O)c1cc(S(=O)(=O)N2CCN(C(=O)C3CCCO3)CC2)cn1C` (stereo not drawn), for which the inhibition is -2.33%.
For the compound `O=C(NC1CCC1)c1ccc(C#CC2CC2)cn1`, the inhibition is 4.08%.
With `COc1ccccc1NC(=O)C1CCCN(c2cc(C)nc3ncnn23)C1` (stereo not drawn) the figure was 2.18%; with `Cc1coc2c(O)cc3c(c12)OC1(N2CCCCC2)C(=O)NCCCC31` (stereo not drawn), 24.4%.
With `COC1=C(N2CCOCC2)C(=O)c2ccccc2C1=O` the figure was 36.8% (active); with `CCOC(=O)c1cccc(NC(=O)CN(C)S(=O)(=O)c2ccc(-c3cocn3)s2)c1`, -8.94%.
The figure for `Cc1cc(C)nc(SC2CCCCC2NS(=O)(=O)c2ccc(Cl)cc2)n1` (stereo not drawn) is 4.56%.
On to `O=C1CC[C@@]23CCCN2C(=O)CCC[C@H]3[C@H]1Cc1ccccc1`, for which the inhibition was -5.11%.
With `Cc1cc(C)c(OCCN2CC(C)OC(C)C2)c(Br)c1` (stereo not drawn) the figure was 30.7% (active).
Consider `COc1ccc(S(=O)(=O)N2CCOCC2)c(C)c1C`, for which the inhibition was 0.48%.
For `CC(=O)N(C1=C(Cl)C(=O)c2ccccc2C1=O)c1ccc(C(=O)O)cc1`, the inhibition is 42.4% (active).
With `Cc1ccc(OCCCCN2CCCCC2)c(Br)c1` the figure was 5.22%.
With `Cc1cccc(C(=O)OCC(=O)Nc2sccc2C(N)=O)c1C` the figure was -12.7%; with `O=C(CN1C(=O)CSC1=O)N1CCCC(Nc2ccc(F)cc2)C1` (stereo not drawn), -8.75%.
For `COC(=O)C1CN(CCc2ccccc2)CCS(=O)(=O)N1Cc1ccc(F)cc1` (stereo not drawn), the inhibition was -8.99%.
With `COc1ccc(C(=O)OCc2cc(=O)n3ccsc3n2)cc1F` the figure was -6.94%.

The term inhibition denotes the drop in the measured response relative to a control, in per cent.
